The test system of the assay is Plasmodium yoelii. Briefly: NOVARTIS: Antimalarial liver stage activity measured as reduction in Plasmodium yoelii schizont area in HepG2-A16-CD81 cells by immuno-fluorescence, and median schizont size at 10uM compound concentration. The format is functional, organism-based. The settings on record: for IC50: Plasmodium yoelii, HepG2-A16-CD81. The procedure, abridged:
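Host and parasite nuclei stained with Hoechst 33342, parasites with αPyHSP70 antibody; 25 images per well by high-content imaging; median parasite (schizont) area measured by automated image analysis, ~50 schizonts per experiment, two or more independent experiments.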

A word on the IC50: it is the concentration that gives 50% inhibition. Lower therefore signals inhibition by little substance. The compound `CC[n+]1c(/C=C/N(C)c2ccccc2)n(-c2ccccc2)c2ccc(-c3nc4ccccc4s3)cc21` had a Schizont size of 20.14 um and an IC50 of 14 nM.
For `Cc1nc([P+](c2ccccc2)(c2ccccc2)c2ccccc2)c(SCc2ccccc2)o1.[O-][Cl+3]([O-])([O-])[O-]`, the Schizont size is 31.83 um and the IC50 stood at 33.5 nM.
For `Cl.OCCNc1nc(Nc2ccccc2)nc2ccccc12`, in that order: 62.1 um and 47.9 nM.
For `CCOc1ccc(N2C(N)=NC(N)=NC2(C)C)cc1.Cl`, in that order: 35.59 um and 46.8 nM.
The like results for `CCOC(=O)c1cn(CC)c2cc(N(C)CCc3ccc(OC)c(OC)c3)c(F)cc2c1=O` were, in that order, 23.69 um and 42.1 nM.
`COC(OC)C(C)=NNC(N)=S` registered a Schizont size of 78.8 um and an IC50 of 4.93 nM.
For the compound `CC1(C)N=C(N)N=C(N)N1c1ccc(I)cc1.Cl`, the Schizont size is recorded as 33.82 um and the IC50 turned out to be 10 nM.
With `Cc1ccc(N2C(N)=NC(N)=NC2(C)C)cc1.Cl`, the Schizont size worked out at 35.07 um and the IC50 amounted to 10 nM.
As to `CC1(C)C2CCC(C2)C1(C)NC(=S)NN=Cc1ccccn1` (centres undefined), the Schizont size was 28.29 um and the IC50 amounted to 17.4 nM.
Compound `Cc1ccc(CSCc2ccc(C(=O)NC3CC3)o2)cc1` gave a Schizont size of 25.36 um and an IC50 of 47.3 nM.
For `CC[n+]1c(/C=C/C=C2\N(C)c3ccccc3C2(C)C)n(-c2ccccc2)c2cc(Cl)ccc21`, in that order: 12.53 um and 13.6 nM.
`CCC(C)(C)c1ccc(OCCCC[n+]2cccc(C)c2C)c(C(C)(C)CC)c1.[Br-]` gave a Schizont size of 12.53 um and an IC50 of 45.5 nM.
As for `c1ccc(-c2cc(N3CCN(c4ccccn4)CC3)nc(-c3ccccn3)n2)nc1`, the Schizont size is on record as 24.32 um and the IC50 turned out to be 17.5 nM.
`CCCCCC[P+](N(CCC)CCC)(N(CCC)CCC)N(CCC)CCC` had a Schizont size of 30.27 um and an IC50 of 49.1 nM.
For `Cc1ccc2nc3nc4c(C)cccc4c(N)c3cc2c1`, the Schizont size was found to be 22.23 um and the IC50 came out at 47.4 nM.
The like results for `CCCCN1C=CC=C/C1=C\c1sc2ccccc2[n+]1CC` were, in that order, 18.47 um and 10.9 nM.
As to `CCCc1ccc(C(=O)NC(=O)c2ccccc2O)cc1`, the Schizont size was 23.17 um and the IC50 came out at 4.18 nM.
The compound `CCCCCc1ccc(OCCCC[n+]2cccc(C)c2)c(CCCCC)c1.[Cl-]` came in with a Schizont size of 23.48 um and an IC50 of 34.6 nM.
For `CCCCN(CCCC)[P+](N(CCCC)CCCC)(N(CCCC)CCCC)N(CCCC)CCCC`, the Schizont size stood at 24.32 um and the IC50 was found to be 11.5 nM.
For `CCN1C=C(c2ccc(C)cc2)S/C1=C\c1sc2ccccc2[n+]1C`, the Schizont size is 37.89 um and the IC50 worked out at 4.5 nM.
Regarding `Cc1ccc(-c2nn3c(O)c4c(nc3c2C)CCCC4)cc1`, the Schizont size worked out at 28.7 um and the concentration for half-maximal inhibition (IC50) is 11.3 nM.
With `Fc1ccc2nc(Nc3nc(-c4ccccn4)cs3)sc2c1`, the Schizont size is 22.86 um and it took 43.8 nM to reach half-maximal inhibition (IC50).
In the case of `CCOc1ccc(CN(C(=O)COc2ccc(Cl)cc2)C(C)CCCN(CC)CC)cc1.O=C(O)C(F)(F)F` (centres undefined), the Schizont size came to 55.32 um and the midpoint of inhibition, the IC50, lay at 20.4 nM.
`CCOC(=O)c1ccc2nc(-c3ccccc3)cc(O)c2c1` registered a Schizont size of 20.67 um and an IC50 of 20 nM.
For `CN(Cc1ccccc1)C(=O)CSc1nc(NCc2ccccc2)c2ccccc2n1`, in that order: 67.84 um and 7.13 nM.
The like results for `COc1cccc(N2C(N)=NC(N)=NC2(C)C)c1.Cl` were, in that order, 38.1 um and 29.5 nM.
As to `C/C=C/[P+](c1ccccc1)(c1ccccc1)c1ccccc1`, the Schizont size is reported as 26.09 um and 49.4 nM corresponded to half-maximal inhibition (IC50).
For `C1CCC(NP2(NC3CCCCC3)=NP(NC3CCCCC3)(NC3CCCCC3)=NP(NC3CCCCC3)(NC3CCCCC3)=N2)CC1`, in that order: 33.82 um and 18.6 nM.
For `O=C(NC(=C(Cl)Cl)[P+](c1ccccc1)(c1ccccc1)c1ccccc1)c1ccc(F)cc1`, in that order: 26.93 um and 14.5 nM.
The compound `Cc1oc2c(c1C(=O)NC1CCS(=O)(=O)C1)C(=O)c1ccccc1C2=O` (centres undefined) came in with a Schizont size of 17.54 um and an IC50 of 2.29 nM.
Consider `CCOC(=O)c1ccc(NC(=O)CSc2nc(NCc3ccccc3)c3ccccc3n2)cc1`, for which the Schizont size was 69.2 um and half-maximal inhibition (IC50) was put at 38.1 nM.
`CC[n+]1c(/C=C/C=C2\N(C)c3ccccc3C2(C)C)n(Cc2ccccc2)c2ccccc21` showed a Schizont size of 13.99 um and an IC50 of 6.76 nM.
With `Cc1ccc(-n2c(-c3ccccc3)cc(C=NNC(=O)c3cccc(-n4c(C)ccc4C)c3)c2-c2ccccc2)cc1`, the Schizont size was determined as 30.06 um and the IC50 worked out at 47.9 nM.
The like results for `Cc1ccc(-n2c(-c3ccccc3)cc(C=NNC(=O)c3cccc(O)c3)c2-c2ccccc2)cc1` were, in that order, 26.72 um and 20.2 nM.
Consider `O=C(NC1CC1)C1CCN(c2cccc3c2C(=O)N(Cc2cccc(C(F)(F)F)c2)C3=O)CC1`, for which the Schizont size stood at 24.01 um and the IC50 came out at 29.3 nM.
In turn, `CC1(C)N=C(N)N=C(N)N1c1ccc(F)cc1.Cl` gave a Schizont size of 38.93 um and an IC50 of 18.9 nM.
In the case of `S=C(NN=Cc1ccccn1)NC1CC2CC1C1C=CCC21` (centres undefined), the Schizont size was 27.45 um and inhibition was half-maximal at 25.6 nM (IC50).
For `CN1C(=O)N(C)C(NNC(N)=S)C1NNC(N)=S` (centres undefined), in that order: 117.53 um and 15 nM.
Take `CCOC(=O)c1cnc2c3c(ccc2c1O)CCCC3`: the Schizont size was determined as 26.2 um and 10.8 nM corresponded to half-maximal inhibition (IC50).
For the compound `Cc1cccc(N2C(N)=NC(N)=NC2(C)C)c1.Cl`, the Schizont size amounted to 38.51 um and the IC50 is 4.25 nM.
`CCN1/C(=C/c2ccc3ccccc3[n+]2CC)Sc2sc3ccccc3c21` yielded a Schizont size of 32.77 um and a half-maximal inhibitory concentration (IC50) of 6.21 nM.
The like results for `c1ccc(-c2ccc(-c3ccccn3)nc2)nc1` were, in that order, 22.34 um and 39.4 nM.
As for `CCC(/C=C1\Sc2ccc(OC)cc2N1CCCS(=O)(=O)O)=C\c1sc2ccc(OC)cc2[n+]1CCCS(=O)(=O)O`, the Schizont size came to 18.06 um and the IC50 was determined as 11.2 nM.
As to `CCOc1ccc2ncc(S(=O)(=O)c3ccc(OC)cc3)c(N3CCN(C)CC3)c2c1`, the Schizont size is recorded as 63.67 um and the IC50 worked out at 10.7 nM.
In turn, `CCN1C(C)=C(C)S/C1=C\c1ccc2cc(C)ccc2[n+]1C` came in with a Schizont size of 14.93 um and an IC50 of 11.3 nM.
`CN(C)c1ccc(C(=Cc2cc(-c3ccccc3)cc(-c3ccccc3)[o+]2)c2ccc(N(C)C)cc2)cc1` returned a Schizont size of 26.72 um and an IC50 of 51.9 nM.
As to `C=CC[n+]1c(C=C2C=CN(C)C=C2)sc2ccccc21.[I-]`, the Schizont size is listed as 26.72 um and half-maximal inhibition (IC50) required 13.2 nM.

The values are drawn from ChEMBL document CHEMBL1789904, “Imaging of Plasmodium liver stages to drive next-generation antimalarial drug discovery” (Science, 2011).
